For orientation: Ki means a measure of affinity in units of concentration, obtained from inhibition or displacement. The ED50 is the dose that gives a 50% effect, or the effect in half of the subjects. Low values mean greater potency, high ones weaker potency. A word on the Kb: it is the equilibrium dissociation constant of an antagonist, usually derived from a functional assay. What is called half-life is how long it takes for the measured level to halve. Higher therefore signals slow decline. A word on the Cmax: it is the maximum level reached in the sampled fluid or tissue.

The target in data set [1] is Prostaglandin E2 receptor EP4 subtype (Homo sapiens, UniProt P35408). The data set is described as follows: Binding affinity to EP4 receptor.
In data set [2] the target is T1, Prostaglandin E2 receptor EP3 subtype (Homo sapiens, UniProt P43115).
T1 sequence (P43115 whole entry): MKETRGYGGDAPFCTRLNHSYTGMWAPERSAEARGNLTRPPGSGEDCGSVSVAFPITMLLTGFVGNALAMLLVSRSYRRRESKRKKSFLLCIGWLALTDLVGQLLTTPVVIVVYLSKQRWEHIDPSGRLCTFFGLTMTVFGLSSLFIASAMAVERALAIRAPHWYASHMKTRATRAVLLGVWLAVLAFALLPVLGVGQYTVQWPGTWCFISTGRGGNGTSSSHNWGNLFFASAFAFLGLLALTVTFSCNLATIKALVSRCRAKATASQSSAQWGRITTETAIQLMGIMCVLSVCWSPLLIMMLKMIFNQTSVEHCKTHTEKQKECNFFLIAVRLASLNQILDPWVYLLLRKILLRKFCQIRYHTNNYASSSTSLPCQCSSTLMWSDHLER
The data set is described as follows: Binding affinity to EP3 receptor.

Data set [3] can be described thus: Metabolism in human hepatocytes. It counts as ADME, cell-based, Hepatocyte. The note with it: read-out: Activity.
For data set [4], the target named is Prostaglandin E2 receptor EP2 subtype (Homo sapiens, UniProt P43116). The data set is described as follows: Binding affinity to EP2 receptor.
In data set [5] the test system is Rattus norvegicus. The data set is described as follows: Antiinflammatory activity against carrageenan-induced paw edema in po dosed rat. It counts as functional. On the technique in general: In the carrageenan paw model, swelling and tenderness develop within hours.
For data set [6], the target named is T2, Prostaglandin E2 receptor EP3 subtype (Homo sapiens) (UniProt P43115).
T2 sequence (whole entry): T1 sequence (P43115 whole entry)
The data set is described as follows: Antagonistic activity at EP3 receptor assessed as inhibition of cAMP production in HEK EBNA cells. It counts as functional, cell-based. The conditions noted are these: HEK293-EBNA, filed as antagonist. For orientation: cAMP levels reflect the balance of adenylyl cyclase and phosphodiesterase activity.

The target of data set [7] is T3, Prostaglandin E2 receptor EP1 subtype (Homo sapiens, UniProt P34995).
T3 sequence (P34995 whole entry): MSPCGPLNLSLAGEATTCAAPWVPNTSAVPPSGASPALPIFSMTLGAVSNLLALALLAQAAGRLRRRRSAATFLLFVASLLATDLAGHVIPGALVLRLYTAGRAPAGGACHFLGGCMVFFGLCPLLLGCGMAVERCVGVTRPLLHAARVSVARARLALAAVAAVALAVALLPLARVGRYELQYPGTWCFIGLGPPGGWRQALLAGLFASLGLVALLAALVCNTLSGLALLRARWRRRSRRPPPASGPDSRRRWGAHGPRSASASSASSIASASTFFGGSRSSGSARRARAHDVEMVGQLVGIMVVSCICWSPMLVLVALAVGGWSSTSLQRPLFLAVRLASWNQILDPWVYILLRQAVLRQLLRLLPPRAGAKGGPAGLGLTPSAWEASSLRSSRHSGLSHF
The data set is described as follows: Binding affinity to EP1 receptor.

Data set [8] deals with Prostaglandin F2-alpha receptor (Homo sapiens, UniProt P43088). The data set is described as follows: Binding affinity to FP receptor.
Data set [9] is described as follows: Clearance in Sprague-Dawley rat at 10 mg/kg, po and 5 mg/kg, iv. It counts as ADME, organism-based. The note with it: in vivo.
Data set [10] can be described thus: Stability in rat hepatocytes after 3 hrs. The conditions noted are these: read-out: Stability. It counts as ADME, cell-based, Hepatocyte. An outline of the steps: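 Incubation with rat hepatocytes for 3 h; percentage of parent compound recovered intact.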
Data set [11] has as its system Rattus norvegicus. The data set is described as follows: Concentration in carrageenan-induced hyperalgesic rat at 10 mg/kg, po, 1 hr postdose. Type of data set: functional. Summed up: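 Young 100 g rats from the hyperalgesia model given 10 mg/kg po in 0.5% methocel as sodium salts; plasma concentration measured 1 h post-dosing, at the time hyperalgesia was assessed.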

Data set [12] addresses T4, Prostaglandin D2 receptor (Homo sapiens, UniProt Q13258).
T4 sequence (Q13258 whole entry): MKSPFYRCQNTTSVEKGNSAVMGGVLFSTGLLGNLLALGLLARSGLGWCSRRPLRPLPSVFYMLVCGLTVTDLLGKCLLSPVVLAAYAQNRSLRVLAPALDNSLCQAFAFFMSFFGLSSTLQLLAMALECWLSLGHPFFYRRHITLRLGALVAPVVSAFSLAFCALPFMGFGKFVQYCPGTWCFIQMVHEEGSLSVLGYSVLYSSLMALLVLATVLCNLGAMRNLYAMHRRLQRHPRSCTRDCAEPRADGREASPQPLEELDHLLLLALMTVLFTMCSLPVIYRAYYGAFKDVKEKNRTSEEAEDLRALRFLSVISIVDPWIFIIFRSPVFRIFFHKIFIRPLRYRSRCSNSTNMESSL
The data set is described as follows: Binding affinity to DP receptor.

The target in data set [13] is Prostacyclin receptor (Homo sapiens, UniProt P43119). The data set is described as follows: Binding affinity to IP receptor.
Data set [14] has as its target T1, Prostaglandin E2 receptor EP3 subtype. The data set is described as follows: Binding affinity to EP3 receptor in presence of HSA.
Data set [15] relates to Rattus norvegicus. The data set is described as follows: Effect on carrageenan-induced paw hyperalgesia in po dosed rat. Type of data set: functional.
For data set [16], the target named is T5, Thromboxane A2 receptor (Homo sapiens, UniProt P21731).
T5 sequence (P21731 whole entry): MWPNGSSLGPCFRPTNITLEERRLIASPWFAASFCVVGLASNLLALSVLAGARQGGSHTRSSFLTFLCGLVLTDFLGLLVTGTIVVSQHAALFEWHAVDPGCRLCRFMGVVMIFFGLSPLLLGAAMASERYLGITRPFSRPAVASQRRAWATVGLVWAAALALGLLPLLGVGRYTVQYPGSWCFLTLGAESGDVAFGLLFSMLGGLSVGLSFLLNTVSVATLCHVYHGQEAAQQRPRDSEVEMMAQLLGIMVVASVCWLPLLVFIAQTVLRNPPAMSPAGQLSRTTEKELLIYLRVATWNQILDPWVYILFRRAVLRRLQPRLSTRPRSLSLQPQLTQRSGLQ
The data set is described as follows: Binding affinity to TP receptor.

Data set [17] in a line: Half life in Sprague-Dawley rat at 10 mg/kg, po and 5 mg/kg, iv. It counts as ADME, organism-based. The conditions noted are these: in vivo.
A short description of data set [18]: Bioavailability in Sprague-Dawley rat at 10 mg/kg, po and 5 mg/kg, iv. The note with it: in vivo. It counts as ADME, organism-based.
Data set [19] is described as follows: Cmax in Sprague-Dawley rat at 10 mg/kg, po and 5 mg/kg, iv after 1 hr. It counts as ADME, organism-based. The note with it: in vivo.
Data set [20] is described as follows: Cmax in Sprague-Dawley rat at 10 mg/kg, po and 5 mg/kg, iv after 30 mins. Type of data set: ADME, organism-based. The conditions noted are these: in vivo.
For data set [21], the system named is Rattus norvegicus. The data set is described as follows: Concentration in carrageenan-induced hyperalgesic rat at 5 mg/kg, po, 1 hr postdose. It counts as functional.

The structures appear in SMILES notation.

Sequence of Prostaglandin F2-alpha receptor (P43088 whole entry): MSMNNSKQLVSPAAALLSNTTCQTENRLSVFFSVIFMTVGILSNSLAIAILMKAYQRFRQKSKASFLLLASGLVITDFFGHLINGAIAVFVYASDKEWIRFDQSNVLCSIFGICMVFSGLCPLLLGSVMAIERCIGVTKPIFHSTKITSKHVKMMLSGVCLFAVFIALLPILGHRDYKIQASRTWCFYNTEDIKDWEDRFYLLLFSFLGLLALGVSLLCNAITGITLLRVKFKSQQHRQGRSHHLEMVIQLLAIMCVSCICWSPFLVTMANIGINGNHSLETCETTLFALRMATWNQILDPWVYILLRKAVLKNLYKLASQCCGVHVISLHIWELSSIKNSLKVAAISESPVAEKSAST
Sequence of Prostaglandin E2 receptor EP2 subtype (P43116 whole entry): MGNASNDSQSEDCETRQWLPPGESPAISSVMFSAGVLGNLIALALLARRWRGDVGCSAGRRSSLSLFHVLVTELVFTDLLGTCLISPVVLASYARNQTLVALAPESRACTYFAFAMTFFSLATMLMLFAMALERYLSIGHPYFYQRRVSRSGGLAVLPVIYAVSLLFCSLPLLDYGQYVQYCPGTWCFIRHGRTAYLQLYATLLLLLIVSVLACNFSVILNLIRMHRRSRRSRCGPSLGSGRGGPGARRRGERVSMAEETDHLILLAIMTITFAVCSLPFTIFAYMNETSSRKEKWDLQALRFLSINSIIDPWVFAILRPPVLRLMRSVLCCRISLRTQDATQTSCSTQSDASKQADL
Sequence of Prostaglandin E2 receptor EP4 subtype (P35408 whole entry): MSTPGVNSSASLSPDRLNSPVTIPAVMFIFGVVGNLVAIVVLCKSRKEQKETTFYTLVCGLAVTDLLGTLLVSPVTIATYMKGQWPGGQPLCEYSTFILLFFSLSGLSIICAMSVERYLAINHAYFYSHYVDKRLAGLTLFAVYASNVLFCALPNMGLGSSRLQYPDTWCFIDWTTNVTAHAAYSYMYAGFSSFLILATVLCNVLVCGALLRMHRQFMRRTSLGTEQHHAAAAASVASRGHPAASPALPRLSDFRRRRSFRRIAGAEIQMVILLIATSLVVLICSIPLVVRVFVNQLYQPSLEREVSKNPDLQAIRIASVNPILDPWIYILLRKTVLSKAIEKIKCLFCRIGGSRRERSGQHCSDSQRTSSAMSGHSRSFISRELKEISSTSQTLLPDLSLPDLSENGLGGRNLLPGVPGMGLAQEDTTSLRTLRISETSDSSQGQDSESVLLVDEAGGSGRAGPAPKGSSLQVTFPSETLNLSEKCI
Sequence of Prostacyclin receptor (P43119 whole entry): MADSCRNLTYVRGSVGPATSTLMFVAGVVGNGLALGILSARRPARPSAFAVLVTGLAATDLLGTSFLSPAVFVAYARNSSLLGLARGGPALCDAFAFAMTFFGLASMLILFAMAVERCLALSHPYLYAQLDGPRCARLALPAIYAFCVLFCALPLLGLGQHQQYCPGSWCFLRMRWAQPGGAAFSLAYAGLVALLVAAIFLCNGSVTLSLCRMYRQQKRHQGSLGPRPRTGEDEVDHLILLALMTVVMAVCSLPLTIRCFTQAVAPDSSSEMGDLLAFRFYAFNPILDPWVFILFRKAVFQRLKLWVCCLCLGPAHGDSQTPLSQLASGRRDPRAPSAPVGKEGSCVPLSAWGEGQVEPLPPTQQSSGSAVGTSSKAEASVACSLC

Regarding `COc1ccc(Br)cc1S(=O)(=O)NC(=O)/C=C/c1ccccc1Cc1ccc2ccccc2c1`, the Ki is 0.89 µM (antagonist) in [1]; 0.0006 µM (antagonist) in [2]; more than 50 µM in data set [4]; 39 µM in [7]; more than 0.5 µM in data set [8]; more than 0.5 µM in data set [12]. In addition, the values for the inhibition constant Ki in data set [13], in data set [14] and in data set [16] were more than 0.5 µM, 0.0069 µM (antagonist) and more than 0.5 µM, respectively. The metabolised in data set [3] stood at 36%. In addition, the median effective dose (ED50) in data set [5] and in data set [15] was 3.3 mg/kg in each case. Further, the antagonist equilibrium constant (Kb) in [6] is 0.0006 µM. In data set [9], this compound displayed a clearance of 1 mL/min. For the same compound, the remaining at 3 h in data set [10] is 30%. In data set [11], the Activity is 32 µM. This compound had a half-life in [17] of 4 h. The bioavailability in [18] worked out at 72%. The compound further showed a Cmax in data set [19] of 50 µM.

Regarding `O=C(O)/C=C/c1ccccc1Cc1ccc2cc(OCc3ccccc3)ccc2c1`, the Ki was more than 15 µM in [1]; 0.0032 µM (antagonist) in data set [2]; more than 40 µM in data set [4]; more than 100 µM in data set [7]; more than 0.5 µM in [8]; 0.082 µM (antagonist) in data set [12]. Besides, the values for the Ki in data set [13], in data set [14] and in [16] were more than 0.5 µM, 0.046 µM (antagonist) and more than 0.5 µM, respectively. Moreover, the ED50 in data set [5] was more than 10 mg/kg; in data set [15] it was 4.6 mg/kg. The same compound gave a Cmax in [20] of 28 µM. This compound gave a clearance in data set [9] of 3.1 mL/min. For the same compound, the Activity in [21] was determined as 11 µM. Besides, the half-life in [17] is 3 h. The bioavailability in data set [18] is 59%.

On to `O=C(/C=C/c1ccccc1Cc1ccc2ccccc2c1)NS(=O)(=O)c1cccs1`, for which the Ki in data set [1] is 1.3 µM (antagonist); in [4], 8.6 µM (antagonist); in data set [7], 9.6 µM (antagonist); in data set [8], more than 0.5 µM; in data set [12], more than 0.5 µM; in [13] it was more than 0.5 µM. In data set [16], this compound displayed an inhibitory constant (Ki) of more than 0.5 µM. The metabolised in data set [3] was 45%. Also, the ED50 in data set [5] came to 1.2 mg/kg; in data set [15], 6.2 mg/kg. Further, in data set [20], the Cmax was 21 µM. Moreover, the clearance in data set [9] was 12 mL/min. Moreover, the remaining at 3 h in [10] is 43%. In data set [11], this compound displayed an Activity of 5 µM. Further, the half-life in data set [17] was 3 h. Further, the bioavailability in data set [18] stood at 144%.

Regarding `Cc1ccc(OCc2ccccc2)c(/C=C/Cc2ccccc2/C=C/C(=O)O)c1`, the Ki was 2 µM (antagonist) in data set [1]; 0.009 µM (antagonist) in [2]; 0.86 µM (antagonist) in [4]; 19 µM in data set [7]; more than 0.5 µM in [8]; more than 0.5 µM in data set [12]. The inhibition constant Ki in data set [13] and in [16] was more than 0.5 µM in each case. Further, the results for the ED50 in [5] and in data set [15] were 0.9 mg/kg and 20 mg/kg, respectively. For the same compound, in data set [6], the antagonist dissociation constant (Kb) was 0.032 µM. The same compound had a Cmax in [20] of 22 µM. Further, the clearance in [9] turned out to be 10 mL/min. The remaining at 3 h in data set [10] came to 8%. In [11], the Activity was found to be 1.2 µM. In addition, in data set [17], the half-life is 2 h. In [18], the bioavailability amounted to 97%.

The record behind these values is ChEMBL document CHEMBL1139690, “Comparison between two classes of selective EP(3) antagonists and their biological activities” (Bioorg Med Chem Lett, 2006).
